Source: ChEMBL document CHEMBL4052589, “Discovery of Imidazo[1,2-a]pyridine Ethers and Squaramides as Selective and Potent Inhibitors of Mycobacterial Adenosine Triphosphate (ATP) Synthesis” (J Med Chem, 2017)

What follows are molecules tested on Mycobacterium tuberculosis (assay: Induction of membrane damage in Mycobacterium bovis BCG after 60 mins by DiOC2 probe-based fluorescence assay). Details: variant bovis BCG, 1 h.
Type: functional
Procedure, shortened: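 Cell-based assay. Mid-log phase BCG culture was pre-loaded with DiOC2 before compound exposure. Fluorescence was read as the red-shifted emission at 600 nm, which tracks membrane potential. CCCP served as the positive control, and IC50 was derived.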
Molecule `c1ccc(OCCCOc2c(-c3ccccc3)nc3ccccn23)cc1` has an IC50 of over 100 µM. In the case of `O=c1c(NCc2cnccn2)c(-c2ccc(N3CCOCC3)cc2)c1=O`, the IC50 is reported as over 100 µM. For `Cc1ccc2nc(-c3ccc(F)cc3)c(OCCCNc3ccc(F)c(C)c3)n2c1`, the IC50 was over 100 µM. `Cc1ccc2nc(-c3ccc(F)cc3)c(OCCCNc3ccc(F)c(C)n3)n2c1` showed an IC50 of over 100 µM. `Cc1ccc2nc(-c3ccccc3)c(OCCCOc3ccccc3)n2c1` was tested, and the IC50 was over 100 µM. In the case of `O=c1c(NCc2ccccn2)c(-c2ccc(N3CCOCC3)cc2)c1=O`, the IC50 is reported as over 100 µM.
